In the library only some 1.2% were active in any assay of this set; here they are far more common.
TRPN1 ag: zebrafish TRPN1 channel agonists, primary screen, cell-based, HEK293, calcium fluorescence. HEK293 zebrafish TRPN1-YFP, Fluo-8 calcium fluorescence; 100% = response to 87 µM carbachol. activation, % at 3 µM. actives 0.18% (n = 220,000);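 active = activation above its plate's cutoff, the mean activation of test wells on that plate plus 3 SD, cut at about 19% in these data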;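 note: 0% = DMSO alone and 100% = 87 µM carbachol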
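Material: zebrafish TRPN1-YFP in HEK293 cells; Doses: single test compound dose, 3 µM nominal, 0.3% DMSO; Timing: dye loading 1 h at 37 °C, then 30 min room temperature; Technique: intracellular calcium fluorescence with Fluo-8; Benchmarks: high carbachol 87 µM, low DMSO alone.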
TRPML3 agonist: human TRPML3 channel agonists, primary screen, cell-based, HEK293 TRPML3-YFP, Fluo-8 calcium fluorescence, 3 µM | Mucolipin-3 (Homo sapiens), Q8TDD5 | 100% = the carbachol control signal | activation, % at 3 µM | actives 0.29% (n = 220,000) | AID 1448, 2008;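 active = activation above its plate's cutoff, the mean activation of the plate's test wells plus 3 SD, cut at about 12% in these data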;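 note: 0% = DMSO only wells and 100% = carbachol wells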
Target sequence (Q8TDD5 whole entry, looked up): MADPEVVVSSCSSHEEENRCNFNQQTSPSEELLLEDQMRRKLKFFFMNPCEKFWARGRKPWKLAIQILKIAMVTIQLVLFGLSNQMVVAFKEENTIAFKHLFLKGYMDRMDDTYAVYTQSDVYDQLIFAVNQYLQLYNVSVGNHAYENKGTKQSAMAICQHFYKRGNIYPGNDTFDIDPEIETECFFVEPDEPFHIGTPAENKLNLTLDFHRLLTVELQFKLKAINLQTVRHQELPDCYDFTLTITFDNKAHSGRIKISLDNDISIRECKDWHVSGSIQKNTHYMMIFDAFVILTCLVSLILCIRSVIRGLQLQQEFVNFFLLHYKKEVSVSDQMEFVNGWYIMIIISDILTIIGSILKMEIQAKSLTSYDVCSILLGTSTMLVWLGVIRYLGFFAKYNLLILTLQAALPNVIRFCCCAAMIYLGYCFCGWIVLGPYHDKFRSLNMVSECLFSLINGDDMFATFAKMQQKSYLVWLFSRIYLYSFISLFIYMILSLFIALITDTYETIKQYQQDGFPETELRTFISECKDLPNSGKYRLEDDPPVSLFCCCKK
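Test system: HEK293 cells stably carrying human TRPML3-YFP; Doses: single dose, 3 µM final nominal compound, 0.3% DMSO final; Schedule: dye loading 1 h 37 °C then 30 min ambient, 125 s read; Technique: Fluo-8 calcium fluorescence; Benchmarks: high control carbachol 87 µM, low control DMSO.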
CRFBP-R2 block: antagonists of CRF-BP/CRF-R2 complex, primary screen, cell-based, HEK293, calcium dye fluorescence, uHTS. CRF-induced calcium fluorescence. inhibition, % at 11.8 µM. actives 0.59% (n = 350,000);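 active = inhibition of the ligand-induced calcium signal above about 50% at the single tested concentration, limit read from the data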
CRFR2-BP ag: agonists of CRF-BP/CRF-R2 complex, primary screen, cell-based, HEK293, calcium dye fluorescence, uHTS; activation, % at 13.2 µM; actives 0.46% (n = 350,000); calcium dye fluorescence (FLIPR); percent of saturating CRF peptide response; CRF-binding protein / CRF receptor 2 complex (human);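 active = activation of at least 50%, plus an integration ratio under a set limit after plate pattern correction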;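 note: plate controls were neutral control wells without compound for no effect and CRF at EC100 for full effect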
Starred values were filed as active, the others as inactive; x = not tested or not shown.

SMILES	TRPN1 ag	TRPML3 agonist	CRFBP-R2 block	CRFR2-BP ag
Nc1ccccc1Sc1ccc(C(=O)c2ccccc2C(=O)O)cc1[N+](=O)[O-]	0.3	0.6	-7.0	-0.3
Cn1cc(S(=O)(=O)Nc2ccc(Br)cc2F)c(=O)n(C)c1=O	1.8	0.3	71.2*	4.0
CC(C)N1C(=O)S/C(=C/c2ccccc2OCc2ccc(C(=O)O)cc2)C1=O	-0.8	0.2	69.0*	4.0
O=C(N/N=C1/C(=O)c2cccc3cccc1c23)c1ccc(Cl)cc1	-1.1	0.3	15.2	52.2*
Cc1ccc(S(=O)(=O)NCc2ccccn2)c(C)c1C	x	x	12.3	-2.8
Cc1ccc(S(=O)(=O)O/N=C2\CCCc3ccccc32)cc1	0.7	0.6	8.8	0.4
O=C(COc1ccccc1/C=C\c1nc(O)c([N+](=O)[O-])c(=O)[nH]1)Nc1ccccc1	320.8*	137.6*	10.7	-3.3
CC(/C=C/c1ccccc1)=N/NC(=O)CNC(=O)c1ccc2c(c1)OCO2	-1.3	0.0	72.4*	0.4
Cc1cc(N2CCCC2)nc(-c2ccccc2O)n1	0.3	0.7	24.9	-1.2
Cc1ccc2nc3ccc(N4CCN(C)CC4)nn3c(=O)c2c1	-0.3	-0.1	-11.8	-3.3
Cc1ccc(S(=O)(=O)NCc2ccncc2)c(C)c1C	8.1	5.4	-7.8	53.2*
O=C(NNC1=C(C(=O)C(F)(F)F)CCC1)c1cccc(Cl)c1	-1.4	0.0	55.4*	12.6
Cc1ccc(CN(C(=O)c2ccccc2C)C2CCS(=O)(=O)C2)o1 (stereo not given)	x	x	-4.4	-0.2
CCOC(=O)C1C(=O)NC(SCC(N)=O)=C(C#N)C1c1ccccc1OCC (stereo not given)	5.9	2.1	-4.7	3.8
O=C(CCNC(=O)OCC1c2ccccc2-c2ccccc21)NOCc1ccccc1	x	x	0.7	-3.0
COC(=O)c1cnc(N)s1	x	x	-1.3	1.4
CCOC(=O)c1sc2nc(C)n(CC(=O)NCC3CCCO3)c(=O)c2c1C (stereo not given)	1.6	0.6	58.0*	-0.2
CCN(CC)c1ccc(C=C2SC(=S)NC2=O)cc1	x	x	-164.3	167.8*
CCn1c(C)nc2cc(C(=O)N/N=C/c3ccc(O)cc3)ccc21	1.1	1.0	-14.3	0.8
CC(=O)N1CCOc2cc(S(=O)(=O)N3CCN(c4ccccc4)CC3)c(Cl)cc21	x	x	53.9*	16.1
CC(C)C(NC(=O)c1ccc2c(c1)OCO2)C(=O)N/N=C/c1cccs1 (stereo not given)	-1.3	-0.2	13.5	-10.2
Cc1ccc(CN2CCN(Cc3cn[nH]c3C3CCCCC3)CC2CCO)cc1 (stereo not given)	0.5	1.0	-11.2	-2.3
COc1ccccc1C(=O)COC(=O)c1c(-c2ccccc2)noc1C	x	x	50.2*	1.3
N/C(Cc1ccccc1Sc1ccccc1)=N\O	-0.4	0.3	61.2*	-0.9
O=C(Cc1ccccc1)NCC(=O)N/N=C/c1cccnc1	1.1	0.0	4.1	-0.9
SMILES	TRPN1 ag	TRPML3 agonist	CRFBP-R2 block	CRFR2-BP ag
COC1C(CO)OC(n2c3c(Cl)cccc3c3c4c(c5c6cccc(Cl)c6[nH]c5c32)C(=O)NC4=O)C(O)C1O (stereo not given)	x	x	-75.1	67.5*
Cn1cc(/C=C2\SC(=S)N(NC(=O)c3cccc(Cl)c3)C2=O)c2ccccc21	3.2	0.9	-33.3	36.2
O=C(c1cccc(NS(=O)(=O)c2ccc(F)c(F)c2)c1)N1CCN(C(c2ccccc2)c2ccccc2)CC1	-2.1	0.5	61.8*	1.0
O=C(CSc1n[nH]c(-c2ccccn2)n1)Nc1ccccc1F	x	x	-9.0	-0.3
CCOc1ccccc1NC(=O)CNC(=O)CNC(=O)Cc1ccccc1	x	x	-13.3	-0.8
Cc1cc(S(=O)(=O)NC2CCCCC2)ccc1OCC(=O)NCC1CCCO1 (stereo not given)	2.6	0.9	57.1*	-4.6
CCC(=O)Nc1cc(Cl)ccc1N1CCN(C(=O)CC)CC1	-0.2	-0.5	81.3*	-0.8
CCc1ccccc1N=Cc1c(C)c(C#N)c2[nH]c3ccccc3n2c1=O	x	x	-134.0	164.8*
CCOC(=O)c1[nH]c2cc(OC)c(OC)cc2c1N	0.5	0.6	-3.7	0.1
CCC(=O)Nc1nnc(Sc2ccc(N(C)C)cc2)s1	-0.5	0.6	-26.4	0.8
O=C(Nc1ccc(Cl)c(Cl)c1)Nc1ccccc1C(=O)O	-0.2	0.7	58.9*	-1.3
CSc1ccc(C2NC(=O)c3c(sc4c3CCN(C)C4)N2)cc1 (stereo not given)	3.1	1.8	-75.8	44.9
O=C(CSc1nnc(CCc2nc3ccccc3[nH]2)n1-c1ccccc1)NCc1ccccc1	0.5	0.4	25.6	0.9
CCN(CC)CCOc1c(C)cccc1Cl	-0.4	-0.5	-7.9	0.3
Cc1ccccc1OCC(=O)OCC(=O)c1c[nH]c2ccccc12	x	x	86.5*	0.7
O=C(c1ccccc1)N1CCCC(c2ccc(Cl)cc2)=N1	-1.3	-0.7	-11.8	-0.5
CC(C)(C)c1cc(C(=O)NNC(=O)Nc2ccccc2)n(Cc2ccccc2)n1	-1.8	-2.1	1.5	0.2
CC(=O)c1sc(NC(=O)CCS(=O)(=O)c2ccc(Cl)cc2)nc1C	x	x	61.8*	-1.1
CCC(=O)N1CCN(c2ccc(Cl)cc2NC(=O)Cc2ccccc2)CC1	-1.8	-1.4	9.6	0.3
CC(C)c1nc2c(c(=O)c3ccccc3n2C)c(=O)n1CCc1ccccc1	20.9*	9.3	11.4	72.1*
N#C/C(=C(/O)COC(=O)COc1cccc(Br)c1)c1nc2ccccc2[nH]1	1.8	0.8	100.0*	4.4
O=C(Nc1nnc(-c2cccs2)o1)c1cccc(C(F)(F)F)c1	21.3*	0.9	24.0	80.9*
Cc1nc(NC(C)C)c2oc3ccccc3c2n1	1.6	0.4	0.1	8.8
Cc1c(/C=N/NC(=O)C(NC(=O)c2ccc3c(c2)OCO3)C(C)C)c2ccccc2n1C (stereo not given)	-3.0	0.3	-186.0	96.4*
CCN(CC(=O)NC(C)(C)C)C(=O)c1ccc(Br)cc1	-1.0	0.2	10.0	-2.8
O=[N+]([O-])c1cccc(/C=N/Nc2nc(NCc3ccccc3)nc(N3CCOCC3)n2)c1O	1.2	0.3	-4.3	68.5*
COc1cc(C(=O)NCc2ccccc2Cl)ccc1OCC(=O)N1CCOCC1	x	x	62.0*	0.6
Cc1ccc(-n2nnnc2CNC(=O)C2CC(=O)N(c3ccc(F)cc3)C2)cc1C (stereo not given)	x	x	-1.9	0.4

Source: PubChem BioAssay
